Results reported in ChEMBL document CHEMBL1156196, “'Click chemistry' synthesis of a library of 1,2,3-triazole-substituted galactose derivatives and their evaluation against Trypanosoma cruzi and its cell surface trans-sialidase” (Bioorg Med Chem, 2010).
The source made the active and inactive calls. The rule behind the calls is not given here.

Key:
Trypanosoma cruzi [1] = test: Inhibition of Trypanosoma cruzi recombinant trans-sialidase at 1 mM after 10 mins by MUNANA continuous fluorimetric assay
In short: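 Recombinant His-tagged 70 kDa TcTS, truncated to drop the C-terminal repeats and keep the catalytic N-terminal domain. Enzyme and inhibitor were preincubated 10 min at 26 °C in phosphate buffer pH 7.4. MuNANA (assay concentration 0.1 mM) was then added, and released methylumbelliferone fluorescence was read after 10 min (ex 360, em 460 nm). Run in duplicate.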

Trypanosoma cruzi [2] = test: Inhibition of Trypanosoma cruzi recombinant trans-sialidase at 0.5 mM after 10 mins by MUNANA continuous fluorimetric assay
In short: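 Same His-tagged truncated recombinant TcTS (catalytic N-terminal domain) in phosphate buffer pH 7.4. Samples were dissolved in water with 0.6% DMSO and tested at 0.5 mM. Preincubation was 10 min at 26 °C, then 0.1 mM MuNANA was added. Mu fluorescence was read at 10 min (ex 360, em 460 nm), in duplicate.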

[3] = Cytotoxicity against mouse splenocytes after 24 hrs using propidium iodide staining by FACS analysis; assay type: cell-based; conditions: splenocyte
In short: (§1)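 Spleen cells from C57BL/6 mice were mechanically dissociated and given red-cell lysis for 4 min in Tris-HCl pH 7.5/NH₄Cl. They were plated at 5 × 10⁵ cells/well with test compounds (maximum 0.25 mM for less soluble ones) for 24 h at 37 °C, 5% CO₂. 0.5% Tween 20 was the death control. Cells were stained with 10 µg/mL propidium iodide.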

Trypanosoma cruzi [4] = test: Antitrypanosomal activity against Trypanosoma cruzi Y at < 100 uM after 24 hrs; assay type: functional, organism-based
In short: (§2)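 Y-strain trypomastigotes from LLC-MK₂ cultures, 6.5 × 10⁶ parasites/ml in RPMI with 10% FBS. Exposure included 750, 500, 250 and 100 µM at 37 °C, 5% CO₂. Poorly water-soluble compounds needed 0.6% DMSO and were capped at 0.75 mM. Benznidazole was the reference drug. Viability was measured by counting motile forms after 24 h.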

[5] = Cytotoxicity against mouse splenocytes at 50 to 100 uM after 24 hrs using propidium iodide staining by FACS analysis; assay type: cell-based; conditions: splenocyte; in short: as §1
Trypanosoma cruzi [6] = test: Antitrypanosomal activity against Trypanosoma cruzi Y at > 100 uM after 24 hrs; assay type: functional; in short: as §2
[7] = in the assay text read “in the low 100s of uM range” for “at < 100 uM”

Row | Structure (SMILES) | inhibition (Trypanosoma cruzi [1]) | Activity [3] | further results
1 | CO[C@@H]1O[C@H](Cn2cc(-c3ccc(Br)cc3)nn2)[C@H](O)[C@H](O)[C@H]1O | – | Toxic | inhibition (Trypanosoma cruzi [2]): 3%
2 | OCc1cn([C@@H]2O[C@H](CO)[C@H](O)[C@H](O)[C@H]2O)nn1 | 11% | – | –
3 | COC(=O)c1cn(C[C@H]2O[C@@H](OC)[C@H](O)[C@@H](O)[C@H]2O)nn1 | 30% | – | –
4 | CO[C@@H]1O[C@H](Cn2cc(-c3cccnc3)nn2)[C@H](O)[C@H](O)[C@H]1O | 20% | – | –
5 | OC[C@H]1O[C@@H](n2cc(-c3ccc(C(F)(F)F)cc3)nn2)[C@H](O)[C@@H](O)[C@H]1O | – | Toxic | inhibition (Trypanosoma cruzi [2]): 9%
6 | OC[C@H]1O[C@@H](n2cc(CCc3ccccc3)nn2)[C@H](O)[C@@H](O)[C@H]1O | 16% | Toxic | –
7 | CO[C@@H]1O[C@H](Cn2cc(COCC3CO3)nn2)[C@H](O)[C@H](O)[C@H]1O (mixture of isomers) | 25% | – | –
8 | CO[C@@H]1O[C@H](Cn2cc(CN(C)Cc3ccccc3)nn2)[C@H](O)[C@H](O)[C@H]1O | 17% | Non-toxic | Activity (Trypanosoma cruzi [4]): Active
9 | OCCCCc1cn([C@@H]2O[C@H](CO)[C@H](O)[C@H](O)[C@H]2O)nn1 | 26% | – | –
10 | OC[C@H]1O[C@@H](n2cc(-c3cccnc3)nn2)[C@H](O)[C@@H](O)[C@H]1O | – | Toxic | inhibition (Trypanosoma cruzi [2]): 15%; Activity [5]: 50%
11 | CO[C@@H]1O[C@H](Cn2cc(-c3ccccn3)nn2)[C@H](O)[C@H](O)[C@H]1O | 14% | – | –
12 | CO[C@@H]1O[C@H](Cn2cc(-c3cccc(C(F)(F)F)c3)nn2)[C@H](O)[C@H](O)[C@H]1O | 3% | – | –
13 | CCC(O)c1cn(C[C@H]2O[C@@H](OC)[C@H](O)[C@@H](O)[C@H]2O)nn1 (mixture of isomers) | 29% | Non-toxic | –
14 | CO[C@@H]1O[C@H](Cn2cc(CO)nn2)[C@H](O)[C@H](O)[C@H]1O | 28% | – | –
15 | OC[C@H]1O[C@@H](n2cc(-c3ccccc3Br)nn2)[C@H](O)[C@@H](O)[C@H]1O | 33% | – | –
16 | Cc1ncc(COP(=O)(O)O)c(C=O)c1O | 65% | – | –
17 | OC[C@H]1O[C@@H](n2cc(-c3ccc(Br)cc3)nn2)[C@H](O)[C@@H](O)[C@H]1O | – | Active | inhibition (Trypanosoma cruzi [2]): inactive; Activity [5]: 50%

Row | Structure (SMILES) | inhibition (Trypanosoma cruzi [1]) | Activity [3] | further results
18 | OC[C@H]1O[C@@H](n2cc(-c3ccccc3)nn2)[C@H](O)[C@@H](O)[C@H]1O | 15% | – | –
19 | CO[C@@H]1O[C@H](Cn2cc(CCCO)nn2)[C@H](O)[C@H](O)[C@H]1O | 24% | Non-toxic | –
20 | CO[C@@H]1O[C@H](Cn2cc(CCc3ccccc3)nn2)[C@H](O)[C@H](O)[C@H]1O | 14% | – | –
21 | CC(=O)N[C@H]1[C@H]([C@H](O)[C@H](O)CO)OC(C(=O)O)=C[C@@H]1O | 33% | – | –
22 | CO[C@@H]1O[C@H](Cn2cc(Cc3ccccc3)nn2)[C@H](O)[C@H](O)[C@H]1O | 29% | – | –
23 | CO[C@@H]1O[C@H](Cn2cc(-c3ccccc3Br)nn2)[C@H](O)[C@H](O)[C@H]1O | 29% | – | –
24 | CO[C@@H]1O[C@H](Cn2cc(CN3C(=O)c4ccccc4C3=O)nn2)[C@H](O)[C@H](O)[C@H]1O | – | – | inhibition (Trypanosoma cruzi [2]): 11%
25 | CC(O)Cc1cn([C@@H]2O[C@H](CO)[C@H](O)[C@H](O)[C@H]2O)nn1 (single isomer, unassigned) | 14% | – | –
26 | CO[C@@H]1O[C@H](Cn2cc(-c3ccc(C(F)(F)F)cc3)nn2)[C@H](O)[C@H](O)[C@H]1O | – | Toxic | inhibition (Trypanosoma cruzi [2]): 10%; Activity (Trypanosoma cruzi [4]; [7]): Active; Activity [5]: 50%
27 | OC[C@H]1O[C@@H](n2cc(Cc3ccccc3)nn2)[C@H](O)[C@@H](O)[C@H]1O | 37% | Active | Activity (Trypanosoma cruzi [6]): 50%; Activity [5]: 50%
28 | CCC(O)c1cn([C@@H]2O[C@H](CO)[C@H](O)[C@H](O)[C@H]2O)nn1 (single isomer, unassigned) | 13% | – | –
29 | CO[C@@H]1O[C@H](Cn2cc(CCCC(=O)O)nn2)[C@H](O)[C@H](O)[C@H]1O | inactive | – | –
30 | O=C(O)CCCc1cn([C@@H]2O[C@H](CO)[C@H](O)[C@H](O)[C@H]2O)nn1 | 10% | – | –
31 | CN(Cc1ccccc1)Cc1cn([C@@H]2O[C@H](CO)[C@H](O)[C@H](O)[C@H]2O)nn1 | 22% | – | –
32 | OC[C@H]1O[C@@H](n2cc(-c3ccccn3)nn2)[C@H](O)[C@@H](O)[C@H]1O | 13% | Non-toxic | –
33 | CO[C@@H]1O[C@H](Cn2cc(-c3ccccc3)nn2)[C@H](O)[C@H](O)[C@H]1O | 14% | – | –

Now from value to compound, other results behind:

Row | inhibition (Trypanosoma cruzi [1]) | Structure (SMILES) | Activity [3] | further results
34 | 28% | COC(=O)c1cn([C@@H]2O[C@H](CO)[C@H](O)[C@H](O)[C@H]2O)nn1 | – | –
35 | 24% | CO[C@@H]1O[C@H](Cn2cc(-c3ccccc3N)nn2)[C@H](O)[C@H](O)[C@H]1O | – | –
36 | 10% | CO[C@@H]1O[C@H](Cn2cc(CC(C)O)nn2)[C@H](O)[C@H](O)[C@H]1O (mixture of isomers) | – | –
37 | 27% | OCCCc1cn([C@@H]2O[C@H](CO)[C@H](O)[C@H](O)[C@H]2O)nn1 | – | –
38 | 27% | OC[C@H]1O[C@@H](n2cc(COCC3CO3)nn2)[C@H](O)[C@@H](O)[C@H]1O (mixture of isomers) | Non-toxic | –
39 | 11% | CO[C@@H]1O[C@H](Cn2cc(-c3ccccc3C(F)(F)F)nn2)[C@H](O)[C@H](O)[C@H]1O | – | –
40 | 14% | OC[C@H]1O[C@@H](n2cc(-c3ccccc3C(F)(F)F)nn2)[C@H](O)[C@@H](O)[C@H]1O | – | –
41 | 31% | OC[C@H]1O[C@@H](n2cc(-c3cccc(C(F)(F)F)c3)nn2)[C@H](O)[C@@H](O)[C@H]1O | – | –
42 | 19% | Nc1ccc(-c2cn([C@@H]3O[C@H](CO)[C@H](O)[C@H](O)[C@H]3O)nn2)cc1 | Non-toxic | Activity (Trypanosoma cruzi [4]; [7]): Active
43 | 27% | CO[C@@H]1O[C@H](Cn2cc(CCCCO)nn2)[C@H](O)[C@H](O)[C@H]1O | – | –
44 | 30% | Nc1ccccc1-c1cn([C@@H]2O[C@H](CO)[C@H](O)[C@H](O)[C@H]2O)nn1 | Non-toxic | –
45 | 25% | O=C1c2ccccc2C(=O)N1Cc1cn([C@@H]2O[C@H](CO)[C@H](O)[C@H](O)[C@H]2O)nn1 | – | –
46 | 34% | CO[C@@H]1O[C@H](Cn2cc(-c3ccc(N)cc3)nn2)[C@H](O)[C@H](O)[C@H]1O | – | –
